ChEMBL document CHEMBL4513216, “Probing the Open Global Health Chemical Diversity Library for Multistage-Active Starting Points for Next-Generation Antimalarials” (ACS Infect Dis, 2020)

Assay: Toxicity liver stage against HepG2, at 10uM
Type: cell-based
Set-up: test concentration 10 uM, cell line HepG2-A16-CD81EGFP
Details: human, HepG2-A16-CD81EGFP cells; read-out: INHIBITION
Procedure, shortened: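 Uninfected HepG2-A16-CD81EGFP cells, 3 × 10^3 per well, 1536-well, plated on prespotted compound at 10 μM final, parasite-free screening media added to match infected plates; puromycin 10 μM positive, DMSO 0.5% negative; run in parallel with 48 h PbLuc assay at 37 °C, 5% CO2; viability by CellTiter-Glo luminescence, normalized to controls.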

Compound	cytotoxicity at 10 µM
CS(=O)(=O)N1CCN(Cc2ccc(F)cc2Br)CC1	0.0667%
O=C(CC1CCC2(CC1)CCN(Cc1nccs1)CC2)N1CC=CC1	-4.35%
CCc1ccc(-n2c(=O)[nH]c3nc(N4CCSCC4)ncc3c2=O)cc1	-4.14%
CCN(CC)c1ncnc2c(C)nn(CC)c12	-2.01%
Cc1cn[nH]c1C1COCCN1Cc1c[nH]cn1 (configuration not stated)	-1.3%
Cc1cccc(-c2nccnc2C2CCCN(C)C2)c1C (configuration not stated)	5.62%
CC(=O)N1CCCC1c1ccc(CN2CCOCC2)cn1 (configuration not stated)	5.83%
Cc1noc(C)c1-c1ccnc(C2CCN(S(=O)(=O)N(C)C)CC2)c1	-25%
CNc1cncc(C2CCCN2S(=O)(=O)c2ccc(F)cc2)n1 (configuration not stated)	-3.21%
COc1ccc(CN2CCC(c3nccnc3-n3ccnc3)CC2)cc1	-27.4%
CN(C)Cc1ccnc(C2CN(Cc3nccs3)CCO2)n1 (configuration not stated)	-2.61%
CNC(=O)C1(c2cnccn2)CCCN1C(=O)c1ccccc1 (configuration not stated)	-20.6%
CNc1cccc(C2CCCN(C(=O)c3cccnc3)C2)n1 (configuration not stated)	-16.6%
CN(C)Cc1ccnc(C2CCCN2Cc2ccc3ncccc3c2)n1 (configuration not stated)	0.026%
COc1cc2nc3n(c(=O)c2cc1OC)CCN(C(=O)C1CC1)CC3	-13.6%
CC(C)C(=O)N1CCC(c2nc(O)cc(-c3ccncc3)n2)CC1	-5.41%
COc1ccc(CN2CC[C@H](NC(C)=O)[C@@H](O)CC2)c(OC)c1	-7.49%
CCOC(=O)[C@H]1CNC[C@@H]1C(F)(F)F	7.06%
O=c1cc(CN(CCO)C2CC2)nc2ccc(Br)cn12	12.5%
CC(C)c1nn(C)c(N(C)C)c1CNC1CCCOc2ccccc21 (configuration not stated)	-13.1%
CC(C(=O)Nc1cccc(C(F)(F)F)c1)N(C)CCN1CCOCC1 (configuration not stated)	9.54%

Compound	cytotoxicity at 10 µM
Cc1noc(C(C)N2CCC(c3nc4ccccc4[nH]3)CC2)n1 (configuration not stated)	-6.4%
N#Cc1ccc(Cl)cc1N1CCC(OC2CCOCC2)CC1	3.99%
Cc1cc(C2CCCN2C(=O)CN2CCc3ccccc32)on1 (configuration not stated)	2.74%
COC(CNC(=O)CNC(=O)c1ccccc1)c1cccc(Cl)c1 (configuration not stated)	5.61%
Cc1csc(CNCC2CCCN(C(=O)OC(C)(C)C)C2)n1 (configuration not stated)	-6.82%
Cc1nnc2n1CCN(CC(=O)NC(C)c1cccc3ccccc13)C2 (configuration not stated)	7.15%
COC(C(=O)NC1CCN(S(C)(=O)=O)CC1)c1ccccc1 (configuration not stated)	-4.68%
CCc1nc(C2CCCN(c3nccc(N4CCCC4)n3)C2)no1 (configuration not stated)	19%
CS(=O)(=O)CCC(=O)Nc1cc(Cl)c(Cl)cn1	4.52%
CCOc1cncc(N2CCOCC2)n1	3.18%
CNS(=O)(=O)c1cccc(C(C)NCc2ccc(C)o2)c1 (configuration not stated)	-3.69%
O=C(CCNS(=O)(=O)c1ccc(F)c(F)c1)NCc1ccoc1	11.2%
CC(C)(C)c1nnc(CNc2cc(F)ccc2OCC2CCCO2)o1 (configuration not stated)	3.06%
O=C(C(CNCc1ccccc1O)c1ccccc1)N1CCOCC1 (configuration not stated)	-0.138%
COc1ccccc1C1(CNc2ccnc(C(=O)N(C)C)c2)CC1	-1.67%
COCCNC(=O)c1cc(F)ccc1NS(C)(=O)=O	-1.23%
NS(=O)(=O)NCC1(c2ccccc2Br)CC1	2.91%
O=C(NCC1(Sc2ccccc2)CC1)c1ccc(=O)[nH]n1	1.52%
CC(=O)NCC1CCN(C(=O)c2c[nH]c3cc(Cl)ccc23)CC1	7.07%
COC(=O)c1cccc(NC(=O)CN2CCN(S(C)(=O)=O)CC2)c1	11.3%
O=C(NCc1ccccc1F)N1CCC(C2OCCO2)CC1	2.76%

Compound	cytotoxicity at 10 µM
Cc1csc2ncc(-c3ccnc(N4CCN(C)CC4)n3)c(=O)n12	9.43%
CCn1ncnc1CN1CCc2[nH]cnc2C1c1ccccn1 (configuration not stated)	-9.38%
c1cn(-c2ccc(CN3CCCC3)cc2)c(-c2cc3n(n2)CCNC3)n1	-14.3%
O=C(O)CSc1nnc(-c2ccco2)n1-c1ccccc1C(F)(F)F	3.41%
CC1(C)Cc2c(cnn2-c2cccc(F)c2)C(NC2CCSCC2)C1 (configuration not stated)	-142%
Cc1nn(C)cc1-c1ccnc(N(C)Cc2cccs2)n1	19%
CC(=O)N1C[C@H]2CNC[C@@]2(C(=O)NCCCOc2cccnc2)C1	-7.52%
O=C1CC[C@H]2CN(Cc3ncc[nH]3)CC[C@H]2N1CC1CCNCC1	11.6%
CC(=O)N1CCN(Cc2c(C)sc3ccccc23)CC(O)C1 (configuration not stated)	14.4%
Cc1ccc(-n2cc(CN3CCOCC(CN(C)C)C3)cn2)cc1C (configuration not stated)	-19.8%
COc1cc(F)ccc1C(C(=O)O)N(C)CCN1CCOCC1 (configuration not stated)	-12.9%
CN(Cc1ccc(OCC(=O)N2CCOCC2)cc1)S(C)(=O)=O	4.64%
COCc1nc2ncc3c(=O)n(-c4ccc(C(C)=O)cc4)ccc3n2n1	-7.03%
CCOC(=O)C1(Cc2ccccc2)CCCN(Cc2nccn2CC)C1 (configuration not stated)	8.82%
CC(C)c1nccn1-c1cccc(C2CCCN(C3CCCC3)C2)n1 (configuration not stated)	7.1%
Cc1cccc(C(=O)NCc2cccnc2N(C)C)n1	0.72%
CC(Nc1cccc(CN2CCOC2=O)c1)C(=O)Nc1ccccc1 (configuration not stated)	-6.42%
CC(O)CN1CCC(CNCc2cccc(OC(F)(F)F)c2)CC1 (configuration not stated)	-7.95%
O=C(CCc1nccs1)N1CCN(c2ccc(Cl)cn2)CC1	0.665%
Cc1nnc(N2CCCC(CS(N)(=O)=O)C2)c(C#N)c1C (configuration not stated)	2.86%
Cc1cc(C(=O)N2CCCCC2c2nc(C)cs2)[nH]n1 (configuration not stated)	-8.13%

Compound	cytotoxicity at 10 µM
Cn1ccnc1CN1CCN(Cc2cc(C#N)ccc2F)CC1	-4.52%
COc1c(CNC2CCCc3ccccc32)c(C(C)C)nn1C (configuration not stated)	-2.9%
Nc1nc(CN2CCCC(Cn3cncn3)C2)nc2ccccc12 (configuration not stated)	-8.21%
CC(C)NC(=O)CS(=O)(=O)Cc1cc(Cl)c2c(c1)OCCO2	-4.53%
Cc1cnn(CC2CN(CC(=O)N(C)Cc3cccs3)CCO2)c1 (configuration not stated)	6.28%
CCCc1n[nH]c(C2CN(CCCS(C)(=O)=O)CCO2)n1 (configuration not stated)	-2.38%
O=C(NCc1nnc2n1CCCCC2)N1CCc2sccc2C1	0.553%
COc1ccc(F)cc1C(=O)N(C)Cc1cc(C)on1	0.35%
CNCc1ccc([C@@H]2CN(C(C)=O)C[C@H]2C(=O)N(C)C)cc1	3%
COc1ccc(CN(Cc2cncn2C)CC2CCCO2)cc1 (configuration not stated)	-4.47%
Cc1cccc(CN(Cc2cccnc2)C2CC(C)(C)NC(C)(C)C2)n1	-5.11%
CC(=O)N1[C@H](Cn2cncn2)C[C@@H]2CN(Cc3cccnc3)CC[C@@H]21	3.16%
Cn1ccnc1CN1CCC2(CCC(=O)N2CCN2CCCC2)CC1	-0.171%
c1cnc(N2CCO[C@H]3CN(CC4CC4)C[C@H]32)nc1	5.03%
CN(C)C(=O)CC1CC2(CCN(CC3CC3)CC2)c2cc(F)ccc21 (configuration not stated)	3.37%
O=C(c1ccno1)N1CCc2ncnc(-c3ccncc3)c2CC1	6.59%
Cn1nnc2c1CCN(Cc1ccncc1)C2COCC1CC1 (configuration not stated)	5.29%
Cc1ccc(N2CCC3(CCN(C(=O)N(C)C)CC3)CC2)nn1	5.73%
COc1ccc(N2CCN(C(=O)C3[C@H]4CNC[C@@H]34)CC2(C)C)cc1 (some centres not stated)	12.1%
